Here are results for three compounds from publication PMC6989153 (Molecular pharmaceutics, 2019).

Data set [1] addresses fatty acid-free human serum albumin (HSA) (Homo sapiens, UniProt P02768). Put plainly: Equilibrium dialysis. The format is binding. Particulars: PBS, 37°C. In outline: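 Fatty acid-free HSA was dissolved in PBS and loaded into a rapid equilibrium dialysis chamber, with PBS in the collection well. The device was shaken at 37°C, and small aliquots were drawn from the collection well over time. Concentration was measured by UV absorbance, or by gamma counting for radioiodinated compound.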
In general terms: In equilibrium dialysis only unbound substance equilibrates across the membrane.

A short description of data set [2]: Log D determination. The format is physicochemical. Particulars: octanol/water, pH 7.4. In outline:
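Test compound (radioiodinated, or fluorescent) was added to octanol and equilibrated overnight. An equal volume of distilled water at pH 7.4 was added, and the mixture was rotated at room temperature, protected from light, for 48 h. The phases were separated, and relative concentrations were measured by gamma counting (radioiodinated compound) or by fluorescence plate reader (fluorescent analogs).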

The target of data set [3] is T1, Albumin (Homo sapiens, UniProt P02768). Put plainly: Native gel electrophoresis of APC analogs in human plasma, albumin band. The format is in vitro ADME. The following applies: for Albumin (signal in band on native gel): incubated 4 hrs at 37°C, means ± SEM; for albumin binding: native gel analysis. An outline of the steps: (§1)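 Fresh, unfrozen human plasma was incubated with test compound (100nM) with shaking for 4 h at 37°C. Samples in sample buffer were run on non-denaturing Tris-glycine gels at a common voltage and duration. Band position and intensity were read by fluorescence imaging or by radioactivity scanning, followed by Coomassie staining. Standards were mouse albumin, human LDL, human HDL, gamma-globulins, alpha1-acid glycoprotein and fatty acid-free HSA.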

The subject of data set [4] is MDA-MB-231 breast cancer. Particulars: post-injection, tumor-bearing mice; cited from earlier work.
Data set [5] deals with LDL. As to the kind of experiment: Native gel electrophoresis of APC analogs in human plasma, LDL band. It is filed as in vitro ADME. The following applies: incubated 4 hrs at 37°C, means ± SEM. In outline: as §1
In data set [6] the test system is HDL. Put plainly: Native gel electrophoresis of APC analogs in human plasma, HDL band. The format is in vitro ADME. Particulars: incubated 4 hrs at 37°C, means ± SEM. In outline:
as §1

The format of data set [7] is in vivo, nude athymic mice. Particulars: for MRT (mean residence time): n=6. In outline: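 Naive athymic nude mice (20–26 g) on standard chow received test compound by tail-vein injection: fluorescent analogs at 2.6μmol/kg, radioiodinated dose normalized to mass and body weight. Pre-dose blood was taken for background. Serial 10μL maxillary-puncture samples were collected into EDTA (n=6), and levels were read by fluorescence or gamma counting. Non-compartmental analysis gave clearance, AUC, AUMC and mean residence time, normalized to starting dose.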

The target in data set [8] is T1, Albumin. As to the kind of experiment: Partitioning in fresh unfrozen human plasma with intralipid, albumin binding. The format is in vitro ADME. An outline of the steps: (§2)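 Fresh, unfrozen human plasma was incubated with test compound plus varying intralipid (20% soybean oil, 1.2% egg yolk phospholipids, 2.25% glycerin emulsion), up to 20% v/v. Plasma partitioning runs were shaken for 4 h at 37°C, then ultracentrifuged at […] for 8 h. The layers were separated, and fluorescence (radiance efficiency) or radioactivity was measured in each, expressed as a percentage per fraction.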

The test system of data set [9] is lipoprotein fraction. The format is in vitro ADME. The following applies: human plasma. An outline of the steps:
as §2

Data set [10] concerns MDA-MB-231 breast cancer. As to the kind of experiment: Tumor uptake kinetics in tumor-bearing flank xenografts. It is filed as in vivo. The following applies: MDA-MB-231 flank xenografts, IVIS fluorescence imaging, three mice.
Where [11] appears, read: athymic nude, mouse, whole blood, intravenous.
Where [12] appears, read: nude athymic mice, tail-vein injection, normalized to starting dose.
Where [13] appears, read: nude athymic mice, tail-vein injection.

SMILES strings stand for the structures. Where two headings read alike, the source gives them in different places.

T1 sequence (P02768 25-609): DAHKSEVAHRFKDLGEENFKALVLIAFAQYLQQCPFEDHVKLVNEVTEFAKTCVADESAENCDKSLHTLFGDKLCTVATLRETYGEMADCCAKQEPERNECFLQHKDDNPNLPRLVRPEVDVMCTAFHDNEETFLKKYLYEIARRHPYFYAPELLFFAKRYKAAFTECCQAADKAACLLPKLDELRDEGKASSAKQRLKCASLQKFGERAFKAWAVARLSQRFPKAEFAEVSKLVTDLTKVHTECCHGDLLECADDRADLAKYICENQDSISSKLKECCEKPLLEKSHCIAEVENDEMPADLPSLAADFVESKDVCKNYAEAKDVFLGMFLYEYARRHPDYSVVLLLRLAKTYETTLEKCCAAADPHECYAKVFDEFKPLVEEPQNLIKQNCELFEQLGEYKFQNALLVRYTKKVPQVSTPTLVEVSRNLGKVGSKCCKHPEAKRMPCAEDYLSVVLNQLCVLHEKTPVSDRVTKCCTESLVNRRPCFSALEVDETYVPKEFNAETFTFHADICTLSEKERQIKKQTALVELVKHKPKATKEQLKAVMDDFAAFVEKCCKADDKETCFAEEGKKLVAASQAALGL
Chain of fatty acid-free human serum albumin (HSA) (P02768 25-609): as above

As for `C[N+](C)(C)CCOP(=O)([O-])OCCCCCCCCCCCCCCCCCCc1ccc(I)cc1` [NM404, 18-(p-Iodophenyl)octadecylphosphocholine], in data set [1], the “binding to fatty acid-free human serum albumin” value turned out to be 96%. Also, the logD at 48 h in data set [2] is 2.07. In data set [3], the “Albumin (signal in band on native gel)” value stood at 79.99 ± 0.22 and the albumin binding is 79.99%. In addition, in data set [4], the “time at which tumor uptake was seen” value is 24 h and the “time of peak tumor uptake” value was 72 h. Further, the “LDL (signal in band on native gel)” value in data set [5] stood at 4.60 ± 0.28. Further, the “HDL (signal in band on native gel)” value in data set [6] was 15.42 ± 0.41. In [7] (setting [11]), this compound gave a Clearance of 0.333 mL/min and an MRT of 99.2 h. Moreover, in data set [7] (setting [12]), the AUC was determined as 43.66 h, the AUMC came to 4333.63 hr^2 and the Clearance is 0.02 h⁻¹.

For `C[N+](C)(C)CCOP(=O)([O-])OCCCCCCCCCCCCCCCCCCc1ccc(C2=C3C=CC=[N+]3[B-](F)(F)n3cccc32)cc1` [compound 1501, 18-[p-(4,4-difluoro-4-bora-3a,4a-diaza-s-indacene-8-yl)-phenyl]-octadecyl phosphocholine], in data set [8] (20% intralipid), the albumin-binding percentage was determined as 79.32%. In data set [8] (no intralipid), the albumin-binding percentage is listed as 85.93%. In data set [3], the “Albumin (signal in band on native gel)” value was determined as 82.64 ± 1.62 and the albumin binding was found to be 82.64%. Further, in data set [5], the “LDL (signal in band on native gel)” value came out at 7.11 ± 0.41. Further, in [6], the “HDL (signal in band on native gel)” value is reported as 10.25 ± 1.25. Besides, the “MRT (mean residence time)” value in [7] (setting [13]) was 236.07 h. In data set [7] (setting [12]), this compound yielded an AUC of 159.64 h, an AUMC of 37686.99 hr^2, a CL of 0.01 L/h and a Clearance of 0.01 h⁻¹. Further, in [9] (20% v/v intralipid), the “lipoprotein percentage of fluorescence intensity” value is given as 14.40%. Besides, in [9] (no intralipid), the “lipoprotein percentage of fluorescence intensity” value is 7.33%.

For `CN1/C(=C/C=C2\CCCC(/C=C/C3=[N+](C)c4ccccc4C3(C)C)=C2c2ccc(CCCCCCCCCCCCCCCCCCOP(=O)(O)OCC[N+](C)(C)C)cc2)C(C)(C)c2ccccc21` [compound 1502, 1,3,3-trimethyl-2-[(E)-2-[(3E)-3-(2-[(2E)-1,3,3-trimethyl-2,3-dihydro-1H-indol-2-ylidene]ethylidene}−2-[4-(18-([2-(trimethylazaniumyl)ethylhosphonato]oxy)octadecyl)phenyl]cyclohex-1-en-1-yl]ethenyl]-3H-indol-1-ium], in data set [10], the “time at which uptake into the cancer was first seen” value came to 4.5 h and the “time of peak tumor uptake” value came to 24 h. In data set [3], the “Albumin (signal in band on native gel)” value turned out to be 69.88 ± 3.32 and the albumin binding amounted to 69.88%. Moreover, in data set [5], the “LDL (signal in band on native gel)” value came to 9.21 ± 0.86. Moreover, the “HDL (signal in band on native gel)” value in data set [6] worked out at 20.90 ± 2.57. The “MRT (mean residence time)” value in [7] (setting [13]) turned out to be 33.95 h. In [7] (setting [12]), this compound had an AUC of 13.16 h, an AUMC of 446.66 hr^2, a CL of 0.08 L/h and a Clearance of 0.08 h⁻¹.

The logD is the decadic logarithm of the distribution of all forms, ionised or not, between an organic phase and buffer at a given pH. A word on the MRT: it is a mean duration of stay, worked out from the concentration-time curve.
